The text below walks through data of ChEMBL document CHEMBL1143818, “Prevention of brain injury by the nonbacteriolytic antibiotic daptomycin in experimental pneumococcal meningitis” (2007).

Values after ≈ are worked out from the molar mass of the structure shown. Active and inactive are the calls of the source. No cut-off for these calls is given here.

Test [1] deals with Streptococcus pneumoniae. Nature of the test: Antimicrobial activity against Streptococcus pneumoniae infected Wistar rat CSF assessed as decrease in bacterial titer at 50 mg/kg, sc after 2 hrs. In kind it is functional. Conditions: route subcutaneous. In short, it runs like this: (§1)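 Eleven-day-old Wistar rats infected intracisternally with 1.3 × 104 ± 0.5 × 10^4 CFU of S. pneumoniae serotype 3 clinical isolate in 10 μl saline. Single s.c. antibiotic dose started 18 h post-infection. CSF taken by cisterna magna puncture before therapy and at 20 h and 24 h post-infection. CFU counted by plating serial dilutions of 10 μl CSF on blood agar (detection limit 10^3 CFU/ml).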

In test [2] the test system is Rattus norvegicus. Nature of the test: Decrease in TNFalpha level in Streptococcus pneumoniae infected Wistar rat CSF at 50 mg/kg, sc after 24 hrs by ELISA. Type of test: functional. Conditions: route subcutaneous. In a few lines: (§2)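 Infant Wistar rats (11 days old) infected intracisternally with S. pneumoniae serotype 3 (1.3 × 104 ± 0.5 × 10^4 CFU). Single s.c. antibiotic dose given 18 h post-infection. CSF sampled by intracisternal puncture 2 and 6 h after dosing and at 24 h post-infection. Samples spun 5 min at 13,000 rpm, 4°C to remove bacteria and leukocytes, diluted 20-fold, then assayed for rat TNF-α by ELISA (detection limit <5 pg/ml).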
In general terms: An ELISA detects its analyte on a solid surface through an enzyme-linked reagent.

The test system of test [3] is Streptococcus pneumoniae. The experiment in a line: Antimicrobial activity against Streptococcus pneumoniae infected Wistar rat CSF assessed as decrease in bacterial titer at 50 mg/kg, sc after 6 hrs. The arrangement: dose 50 mg/kg. In kind it is functional, organism-based. In short, it runs like this: as §1
Test [4] relates to Streptococcus pneumoniae. The experiment in a line: Effect on Streptococcus pneumoniae infection induced brain injury in Wistar rat hippocampal dentate gyrus assessed as number of apoptotic cells at 50 mg/kg, sc after 40 hrs. Conditions: route subcutaneous. In kind it is functional. In short, it runs like this:
(§3)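 Following intracisternal pneumococcal infection and s.c. dosing from 18 h, brains were taken at 20, 24 or 40 h after PFA perfusion. Cells with fragmented bodies or condensed nuclei were counted blind in three ×400 fields in each of the four dentate gyrus blades. Counts averaged over twelve coronal sections per animal. Uninfected rats served as controls.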

Test [5] relates to Rattus norvegicus. The experiment in a line: Effect on TNFalpha level in Streptococcus pneumoniae infected Wistar rat CSF at 50 mg/kg, sc after 2 to 6 hrs y ELISA. Conditions: route subcutaneous. Type of test: functional. In a few lines:
as §2

The subject of test [6] is Streptococcus pneumoniae. Nature of the test: Effect on Streptococcus pneumoniae infection induced elevation of MMP9 level in Wistar rat CSF assessed as MMP-9/MMP-2 index at 50 mg/kg, sc after 40 hrs by gel zymography. Type of test: functional. Conditions: route subcutaneous. In a few lines: (§4)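 Intracisternally infected 11-day-old Wistar rats (S. pneumoniae serotype 3) dosed s.c. from 18 h. CSF sampled at 20, 24 or 40 h post-infection. 3 μl CSF run on nonreducing 10% SDS-PAGE containing 1% gelatin. Gels washed 1 h in 2.5% Triton X-100, incubated 18 h at 37°C (50 mM NaCl, 10 mM CaCl2, 50 mM Tris, pH 7.6), Coomassie stained. Lysis zones at 92 and 72 kDa measured by densitometry and reported as MMP-9/MMP-2 ratio. Uninfected saline-injected rats served as controls.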

Test [7] concerns Streptococcus pneumoniae. The experiment in a line: Antibacterial activity against Streptococcus pneumoniae ATCC 49619. Type of test: functional. In short, it runs like this:
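MIC by antibiotic gradient strip (Etest) on blood agar plates inoculated with the strain, per manufacturer's recommendations; reference strain tested in parallel with the serotype 3 clinical isolate.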

Test [8] concerns Streptococcus pneumoniae. Nature of the test: Effect on Streptococcus pneumoniae infection induced brain injury in Wistar rat hippocampal dentate gyrus assessed as number of apoptotic cells at 50 mg/kg, sc after 20 hrs. In kind it is functional. Conditions: route subcutaneous. In a few lines: as §3
The subject of test [9] is Streptococcus pneumoniae. The experiment in a line: Effect on Streptococcus pneumoniae infection induced brain injury in Wistar rat hippocampal dentate gyrus assessed as number of apoptotic cells at 50 mg/kg, sc after 24 hrs. Type of test: functional. Conditions: route subcutaneous. In a few lines: as §3
In test [10] the test system is Streptococcus pneumoniae. Nature of the test: Effect on Streptococcus pneumoniae infection induced elevation of MMP9 level in Wistar rat CSF assessed as MMP-9/MMP-2 index at 50 mg/kg, sc after 20 hrs by gel zymography. In kind it is functional. Conditions: route subcutaneous. In short, it runs like this: as §4
The test system of test [11] is Streptococcus pneumoniae. Nature of the test: Effect on Streptococcus pneumoniae infection induced elevation of MMP9 level in Wistar rat CSF assessed as MMP-9/MMP-2 index at 50 mg/kg, sc after 24 hrs by gel zymography. In kind it is functional. Conditions: route subcutaneous. In short, it runs like this:
as §4

The test system of test [12] is Streptococcus pneumoniae. Nature of the test: Antibacterial activity against Streptococcus pneumoniae serotype 3. Type of test: functional. In short, it runs like this:
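MIC by gradient-strip diffusion (Etest) on blood agar plates inoculated with the study's serotype 3 clinical isolate, run per manufacturer's recommendations. Reference strain ATCC 49619 was tested in parallel. Result read as MIC in mg/liter.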

For test [13], the system named is Rattus norvegicus. Nature of the test: Decrease on TNFalpha level in Streptococcus pneumoniae infected Wistar rat CSF at 100 mg/kg, sc after 24 hrs by ELISA. Type of test: functional. Conditions: route subcutaneous. In short, it runs like this: as §2
In test [14] the test system is Rattus norvegicus. Nature of the test: Effect on TNFalpha level in Streptococcus pneumoniae infected Wistar rat CSF at 100 mg/kg, sc after 2 to 6 hrs y ELISA. In kind it is functional. Conditions: route subcutaneous. In short, it runs like this: as §2
Test [15] deals with Streptococcus pneumoniae. The experiment in a line: Antimicrobial activity against Streptococcus pneumoniae infected Wistar rat CSF assessed as decrease in bacterial titer at 100 mg/kg, sc after 2 hrs. In kind it is functional. Conditions: route subcutaneous. In short, it runs like this: as §1

By MIC is commonly meant the least concentration at which growth counts as inhibited. `CCCCCCCCCC(=O)N[C@@H](Cc1c[nH]c2ccccc12)C(=O)N[C@H](CC(N)=O)C(=O)N[C@@H](CC(=O)O)C(=O)N[C@@H]1C(=O)NCC(=O)N[C@@H](CCCN)C(=O)N[C@@H](CC(=O)O)C(=O)N[C@H](C)C(=O)N[C@@H](CC(=O)O)C(=O)NCC(=O)N[C@H](CO)C(=O)N[C@@H]([C@H](C)CC(=O)O)C(=O)N[C@@H](CC(=O)c2ccccc2N)C(=O)O[C@@H]1C`: the Log10 cfu in test [1] is given as 3.6 /ml. The Activity in test [2] was found to be 352 pg/mL; in test [4], 6.1%; in [5], 3059 pg/mL; in test [8], 5.5%; in [9], 14.9%. Moreover, in [3], the outcome was Active. The values for the Ratio in test [6], in test [10] and in test [11] were 0.6, 1.6 and 1.2, respectively. In addition, the results for the MIC in [7] and in [12] were 0.38 µg/mL (≈ 0.234 µM) and 0.25 µg/mL (≈ 0.154 µM), respectively.
As to `CO/N=C(\C(=O)N[C@@H]1C(=O)N2C(C(=O)O)=C(CSc3nc(=O)c(O)nn3C)CS[C@H]12)c1csc(N)n1` [CEFTRIAXONE], the Activity came out at 249 pg/mL in test [13] and 4578 pg/mL in test [14]. For the same molecule, the MIC in test [7] worked out at 0.094 µg/mL (≈ 0.169 µM); in test [12] it was 0.023 µg/mL (≈ 0.0415 µM). Besides, the Log10 cfu in test [15] is 6.3 /ml.
